The test system of data set [1] is SK-BR-3. Briefly: Induction of apoptosis in human SK-BR-3 cells assessed as late apoptotic cells at 10 uM incubated for 36 hrs by Annexin V/PI staining based flow cytometry (reference value: 4.95 %). It counts as functional.
A further data set has as its system HEK-293T. Briefly: Cytotoxicity against HEK293T cells assessed as cell growth inhibition measured after 48 hrs by MTT assay. Format: functional, cell-based. Particulars: Homo sapiens. In short, it runs like this:
(§1)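 MTT cell viability read-out; IC50 obtained by non-linear regression of concentration–response data; values are mean ± SD of three independent experiments.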

For data set [2], the system named is SK-BR-3. Briefly: Induction of cell cycle arrest in human SK-BR-3 cells assessed as accumulation of cells at G1 phase at 5 to 10 uM incubated for 36 hrs by PI staining based flow cytometry. It counts as functional. As to conditions: dose 5-10 µM. In short, it runs like this: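 Following 36 h treatment (0, 5, 10 μM), trypsinized cells fixed overnight in 70% ethanol, treated with RNase (0.2 mg/mL) and PI (0.1 mg/mL) for 20 min, then analysed by flow cytometry for cell-cycle distribution; n = 3 versus control.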

A short description of data set [3]: Thermal stability of compound in boiling toluene at 120 degreeC assessed as time taken for compound decomposition at 1 mg/ml by HPLC analysis. As to conditions: read-out: T50. Format: physicochemical.
For data set [4], the system named is SK-BR-3. Briefly: Induction of apoptosis in human SK-BR-3 cells assessed as viable cells at 5 uM incubated for 36 hrs by Annexin V/PI staining based flow cytometry (reference value: 90.4 %). As to conditions: read-out: Activity. It counts as functional.
Data set [5] can be described thus: Metabolic stability in simulated intestinal fluid at 37 degreeC at 1 mg/ml measured upto 1 hr by HPLC analysis. Format: ADME. As to conditions: simulated gi fluid. In short, it runs like this: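 Compound at 1 mg mL−1 was incubated in simulated intestinal fluid at 37 °C for up to 1 h. Remaining percentage was measured by HPLC on a C18 column (5 µm, 4.6 × 250 mm), eluting with 95% MeOH/5% H2O.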

For a further data set, the system named is MDA-MB-231. Briefly: Antiproliferative activity against human MDA-MB-231 cells assessed as inhibition of cell viability measured after 48 hrs by MTT assay. Format: functional, cell-based. Particulars: MDA-MB-231, 48 h. Summed up:
as §1

In data set [6] the test system is SK-BR-3. Briefly: Induction of apoptosis in human SK-BR-3 cells assessed as increase in cleaved PARP level at 10 to 20 uM incubated for 48 hrs by Western blot analysis. Format: functional, cell-based. As to conditions: dose 10-20 µM. In short, it runs like this: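 Cells exposed 48 h (DMSO vehicle control); trypsinized, lysed in RIPA with phosphatase/protease inhibitors; 20 μg protein on SDS-PAGE, blotted, blocked 5% milk 1 h; primary antibodies 1:1000 overnight at 4 °C, GAPDH 1:10000 as loading control; HRP secondary 1:1000–1:5000; ECL detection.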

Structures are written as SMILES. pIC50: −log10 of the molar value. Calls of active or inactive are those of the source. The calls are words filed in the database; no cut-off is given here.

Regarding `CN1CCN(/C=C/C(=O)/C=C/c2cccc(O[Si](C)(C)C(C)(C)C)c2)CC1`, the Activity in the data set on SK-BR-3 [1] is recorded as 8.42%. Besides, the pIC50 in the data set with HEK-293T is 4.49; in the data set with MDA-MB-231, 4.93. Besides, the outcome in the data set on SK-BR-3 [2] and in the data set on SK-BR-3 [6] was Active. For the same molecule, in data set [3], the half-life at 1 mg/ml is over 12 h. Also, the viability at 5 µM in the data set with SK-BR-3 [4] was 89.6%. For the same molecule, the Stability result in data set [5] was “Stable”.
